Reference: ChEMBL document CHEMBL1127457, “Nonpeptide renin inhibitors with good intraduodenal bioavailability and efficacy in dog” (J Med Chem, 1994)

Assays:
[1] = Average area under curve for compound at 1 mg/kg dose intravenous administration to Ferret; conditions: in vivo
[2] = Average area under curve at 10 mg/kg dose after intraduodenal administration to Ferret; conditions: in vivo
[3] = Oral bioavailability in ferret; conditions: in vivo
[4] = Average peak plasma concentration of compound after 10 mg/kg intraduodenal administration to Ferret
[5] = Average peak plasma concentration of compound after 1 mg/kg intravenous administration to Ferret
[6] = Partition coefficient (logD6.5); conditions: octanol/water, pH 6.5
[7] = Partition coefficient (logD7.4); conditions: octanol/water, pH 7.4
Renin [8] = target: T1, Renin (Homo sapiens, UniProt P00797); experiment: Tested in vitro for its ability to inhibit the human plasma renin; type: cell-free
T1 sequence (P00797 whole entry): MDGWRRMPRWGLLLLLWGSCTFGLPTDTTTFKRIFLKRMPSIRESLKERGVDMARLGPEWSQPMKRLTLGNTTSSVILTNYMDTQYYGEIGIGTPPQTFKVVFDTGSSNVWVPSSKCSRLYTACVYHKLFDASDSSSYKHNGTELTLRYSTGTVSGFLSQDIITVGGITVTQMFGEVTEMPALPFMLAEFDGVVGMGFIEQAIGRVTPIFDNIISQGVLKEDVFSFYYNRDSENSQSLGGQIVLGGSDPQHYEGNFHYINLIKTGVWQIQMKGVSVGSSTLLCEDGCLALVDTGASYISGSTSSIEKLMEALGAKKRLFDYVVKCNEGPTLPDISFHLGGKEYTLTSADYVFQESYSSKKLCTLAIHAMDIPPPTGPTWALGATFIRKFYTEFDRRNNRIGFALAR
How it was run: (§1)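 IC50 against renin in plasma from the named species (dog, ferret, human, rat); single determination in most cases.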

Renin [9] = target: T2, Renin (Rattus norvegicus, UniProt P08424); experiment: (§2) Tested in vitro for its ability to inhibit the rat plasma renin; type: cell-free; how it was run: as §1
T2 sequence (P08424 whole entry): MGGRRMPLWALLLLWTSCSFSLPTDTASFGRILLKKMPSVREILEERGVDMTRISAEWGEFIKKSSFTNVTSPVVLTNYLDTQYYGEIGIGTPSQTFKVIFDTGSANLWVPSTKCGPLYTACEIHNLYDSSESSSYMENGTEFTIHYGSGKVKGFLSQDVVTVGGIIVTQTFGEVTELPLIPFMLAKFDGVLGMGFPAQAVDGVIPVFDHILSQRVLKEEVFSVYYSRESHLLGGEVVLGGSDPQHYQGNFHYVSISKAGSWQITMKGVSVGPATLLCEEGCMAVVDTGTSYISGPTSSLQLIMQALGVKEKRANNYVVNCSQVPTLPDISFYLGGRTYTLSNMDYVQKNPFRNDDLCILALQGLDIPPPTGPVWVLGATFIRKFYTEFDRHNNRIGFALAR

Renin (Canis familiaris) [10] = experiment: Tested in vitro for its ability to inhibit the dog plasma renin
[11] = target: Renin (Mustela putorius furo); experiment: Tested in vitro for its ability to inhibit the ferret plasma renin
[12] = Average area under curve for the compound at 10 mg/kg dose after intraduodenal administration to rat; conditions: in vivo
[13] = Average area under curve for the compound at 1 mg/kg dose after intravenous administration to rat; conditions: in vivo
[14] = Oral bioavailability in rat; conditions: in vivo, intraduodenal, 10 mg/kg
[15] = Average peak plasma concentration of compound after 10 mg/kg intraduodenal administration to rat
[16] = Average peak plasma concentration of compound after 1 mg/kg intravenous administration to rat; conditions: plasma
Homo sapiens = species: Homo sapiens; conditions: Liver, Microsome
[17] = Average area under curve at 10 mg/kg intraduodenal administration to salt depleted dog; conditions: in vivo
[18] = Average area under curve at 1 mg/kg intravenous administration to salt depleted dog; conditions: in vivo
[19] = Oral bioavailability in dog (salt depleted); conditions: in vivo
Canis familiaris [20] = experiment: Mean arterial pressure response following 10 mg/kg intraduodenal administration to salt depleted dog; conditions: in vivo, other
Canis familiaris [21] = experiment: Mean arterial pressure response following 1 mg/kg intravenous administration to salt depleted dog; conditions: in vivo
[22] = Average peak plasma concentration of compound after 1 mg/kg intravenous administration in salt depleted dog
[23] = Average peak plasma concentration of compound at 10 mg/kg intraduodenal administration in salt depleted dog
Renin [24] = target: T2, Renin; experiment: as §2; type: functional, cell-free; how it was run: as §1
Renin (Canis familiaris) [25] = experiment: Tested in vitro for its ability to inhibit the dog plasma renin; remark: listed apart in the source
[26] = target: Renin (Mustela putorius furo); experiment: Tested in vitro for its ability to inhibit the ferret plasma renin; remark: listed apart in the source
Renin (Canis familiaris) [27] = experiment: Tested in vitro for its ability to inhibit the dog plasma renin; remark: listed apart in the source
[28] = target: Renin (Mustela putorius furo); experiment: Tested in vitro for its ability to inhibit the ferret plasma renin; remark: listed apart in the source

| AUC [1] [ng·h/mL] | AUC [2] [ng·h/mL] | bioavailability [3] [%] | Cmax ([4]; plasma) [ng/mL] | Cmax ([5]; plasma) [ng/mL] | logD [6] | logD [7] | IC50 (Renin [8]) [nM] | AUC [12] [ng·h/mL] | AUC [13] [ng·h/mL] | bioavailability [14] [%] | Cmax ([15]; plasma) [ng/mL] | Cmax [16] [ng/mL] | AUC [17] [ng·h/mL] | AUC [18] [ng·h/mL] | bioavailability [19] [%] | Arterial pressure (Canis familiaris [20]) [% mmHg min] | Arterial pressure (Canis familiaris [21]) [% mmHg min] | Structure (SMILES) | Rate (nM min-1 (nM of cytochrome P450)-1) (Homo sapiens) | other results |
| --- | --- | --- | --- | --- | --- | --- | --- | --- | --- | --- | --- | --- | --- | --- | --- | --- | --- | --- | --- | --- |
| 71.3 | 54.8 | 7 | 110 | 320 | 4.07 | 4.11 | 3.8 | – | – | – | – | – | – | – | – | – | – | CCCC[C@H](N[C@@H](Cc1ccccc1)C(=O)N1CCC(OCOC)CC1)C(=O)N[C@@H](CC1CCCCC1)[C@@H](O)C[C@H](C(=O)NCCNc1noc(N)n1)C(C)C | – | – |
| – | – | – | – | – | – | – | – | – | – | – | – | – | – | – | – | – | – | CCCC[C@H](N[C@@H](Cc1ccccc1)C(=O)N1CCC(OCOC)CC1)C(=O)N[C@@H](CC1CCCCC1)[C@@H](O)C[C@H](C(=O)NCCCn1ccnc1)C(C)C | – | IC50 (Renin [9]): 7300 nM; IC50 (Renin (Canis familiaris) [10]): 24 nM; IC50 [11]: 330 nM |
| 1680 | 5680 | 33 | 3730 | 3600 | > 5 | > 5 | 14 | 570 | 352 | 15 | 360 | 1000 | – | – | – | – | – | CCCC[C@H](N[C@@H](Cc1ccccc1)C(=O)N1CCC(OCOC)CC1)C(=O)N[C@@H](CC1CCCCC1)[C@@H](O)C[C@H](C(=O)NCCN1CCCCC1)C(C)C | 4.52 | – |
| 668 | 1350 | 20 | 1180 | 1830 | 3.6 | 3.6 | 4.3 | 140 | 212 | 6 | 140 | 1130 | 1430 | > 732 | < 19 | 6881 | 3707 | CCCC[C@H](N[C@@H](Cc1ccccc1)C(=O)N1CCC(OCOC)CC1)C(=O)N[C@@H](CC1CCCCC1)[C@@H](O)C[C@H](C(=O)NCCC[N+]1([O-])CCOCC1)C(C)C | – | Cmax ([22]; plasma): > 5530 ng/mL; Cmax ([23]; plasma): 420 ng/mL; IC50 (Renin [24]): 6400 nM; IC50 (Renin (Canis familiaris) [25]): 19 nM; IC50 [26]: 420 nM |
| 902 | 6800 | 75 | – | – | 3.9 | – | – | 235 | 66.7 | 36.3 | – | – | 4000 | 693 | 57 | 10803 | 8356 | CCCC[C@H](N[C@@H](Cc1ccccc1)C(=O)N1CCC(OCOC)CC1)C(=O)N[C@@H](CC1CCCCC1)[C@@H](O)C[C@H](C(=O)NCCCN1CCOCC1)C(C)C | 4.14 | Cmax ([4]; in vivo): 4620 ng/mL; Cmax ([15]; in vivo): 190 ng/mL; Cmax ([22]; in vivo): 4700 ng/mL; Cmax ([5]; in vivo): 1550 ng/mL; Cmax ([23]; in vivo): 1260 ng/mL |
| – | – | – | – | – | 3.3 | – | – | – | – | – | – | – | – | – | – | – | – | CCCC[C@H](O[C@@H](Cc1ccccc1)C(=O)N1CCC(OCOC)CC1)C(=O)N[C@@H](CC1CCCCC1)[C@@H](O)C[C@H](C(=O)NCCCN1CCOCC1)C(C)C | 4.26 | – |
| 2630 | 16600 | 63 | 11500 | 2980 | > 5 | > 5 | 9.1 | 763 | 215 | 35 | 600 | 340 | 6970 | 1840 | 37 | 8525 | 7589 | CCCC[C@H](N[C@@H](Cc1ccccc1)C(=O)N1CCC(OCOC)CC1)C(=O)N[C@@H](CC1CCCCC1)[C@@H](O)C[C@H](C(=O)NCC(C)(C)N1CCOCC1)C(C)C | 4.32 | Cmax ([22]; plasma): 7560 ng/mL; Cmax ([23]; plasma): 1600 ng/mL; IC50 (Renin [9]): 2100 nM; IC50 (Renin (Canis familiaris) [27]): 14 nM; IC50 [28]: 120 nM |
